Assay results published in ChEMBL document CHEMBL1127536, “2-Azetidinones as inhibitors of cholesterol absorption” (J Med Chem, 1994).

Columns and labels:
[1] = system: Cricetinae gen. sp.; assay: Percent reduction in plasma cholesterol was evaluated by hamster cholesterol absorption assay at the particular dose of 50 (mg/kg/day); type: functional, Cricetulus griseus
Outline: (§1)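 Hamsters fed cholesterol for 1 week while dosed daily (mg/kg/day). Read-out was inhibition of the rise in plasma cholesterol, measured by a cholesterol oxidase kit method.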

[2] = system: Cricetinae gen. sp.; assay: Percent reduction of hepatic cholesteryl esters was evaluated by hamster cholesterol absorption assay at the particular dose of 50 (mg/kg/day); type: functional, Cricetulus griseus
Outline: (§2)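 Hamsters fed cholesterol for 1 week while dosed daily (mg/kg/day). Liver was Folch-extracted and neutral lipids were analysed by HPLC, giving the reduction in hepatic cholesteryl ester rise as the absorption marker. ED50 was taken from dose-response curves.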

[3] = target: T1, Sterol O-acyltransferase 1 (Rattus norvegicus) (UniProt O70536); assay: Inhibition of Acyl coenzyme A:cholesterol acyltransferase in microsomal ACAT assay at 10 uM
T1 sequence (whole entry): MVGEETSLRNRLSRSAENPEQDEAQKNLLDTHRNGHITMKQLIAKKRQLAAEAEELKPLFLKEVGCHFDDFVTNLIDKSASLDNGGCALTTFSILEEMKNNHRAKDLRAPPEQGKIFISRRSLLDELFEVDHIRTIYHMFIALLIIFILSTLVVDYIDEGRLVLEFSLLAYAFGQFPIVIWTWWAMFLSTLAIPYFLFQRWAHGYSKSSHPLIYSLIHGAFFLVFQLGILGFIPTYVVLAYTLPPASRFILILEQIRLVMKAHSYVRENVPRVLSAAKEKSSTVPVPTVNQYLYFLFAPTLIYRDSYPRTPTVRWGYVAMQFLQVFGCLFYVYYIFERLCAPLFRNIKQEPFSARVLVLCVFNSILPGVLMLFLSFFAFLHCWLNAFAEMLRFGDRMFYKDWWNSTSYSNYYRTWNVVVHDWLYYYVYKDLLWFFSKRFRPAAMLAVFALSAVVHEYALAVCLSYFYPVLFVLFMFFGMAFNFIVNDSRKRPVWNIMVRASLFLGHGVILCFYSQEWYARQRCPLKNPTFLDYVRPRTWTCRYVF
Outline: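 Rat hepatic microsomes (12.5 μg protein) with 90 µM fatty-acid-free BSA in 0.1 M potassium phosphate, 2 mM DTT, pH 7.4. Compound added from DMSO stocks and preincubated 15 min at 37 °C. Reaction started with [³H]-oleoyl-CoA (10 μM final) and run 15 min at 37 °C. Aliquot spotted on silica TLC, developed, and radioactivity in the cholesteryl oleate band counted by scintillation.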

[4] = target: T2, Sterol O-acyltransferase 1 (Rattus norvegicus, UniProt O70536); assay: Concentration required for 50% inhibition of Acyl coenzyme A:cholesterol acyltransferase activity using microsomal ACAT assay
T2 sequence (O70536 whole entry): T1 sequence (whole entry)

[5] = system: Cricetinae gen. sp.; assay: Percent reduction in plasma cholesterol was evaluated by hamster cholesterol absorption assay at the particular dose of 100 (mg/kg/day); type: functional, Cricetulus griseus; outline: as §1
[6] = system: Cricetinae gen. sp.; assay: Percent reduction of hepatic cholesteryl esters was evaluated by hamster cholesterol absorption assay at the particular dose of 100 (mg/kg/day); type: functional, Cricetulus griseus; outline: as §2
[7] = system: Cricetinae gen. sp.; assay: Percent reduction of hepatic cholesteryl esters was evaluated by hamster cholesterol absorption assay at the particular dose of 10 (mg/kg/day); type: functional, Cricetulus griseus; outline: as §2
[8] = system: Cricetinae gen. sp.; assay: Effective dose evaluated in hamster cholesterol absorption assay; type: functional; outline: as §2
[9] = system: Cricetinae gen. sp.; assay: Percent reduction in plasma cholesterol was evaluated by hamster cholesterol absorption assay at the particular dose of 10 (mg/kg/day); type: functional, Cricetulus griseus; outline: as §1
[10] = system: Cricetinae gen. sp.; assay: Percent reduction in plasma cholesterol was evaluated by hamster cholesterol absorption assay at the particular dose of 50(mg/kg/day); type: functional, Cricetulus griseus; outline: as §1
[11] = Cricetinae gen. sp., read-out: ED50

SMILES	inhibition ([3]; 10 uM) [%]	Reduction [1] [%]	Reduction [2] [%]	Reduction [7] [%]	Reduction [9] [%]	further results
COc1ccc(N2C(=O)[C@@](CCCc3ccccc3)(c3ccccc3)[C@H]2c2ccccc2)cc1	84	11	16			IC50 [4]: 6 µM
COc1ccc(N2C(=O)[C@@](C(=O)Cc3ccccc3)(c3ccccc3)[C@H]2c2ccccc2)cc1						Reduction [5]: 10%; inhibition ([3]; 25 uM, in the assay text read “at 25 uM” for “at 10 uM”): 83%; Reduction [6]: 26%
COc1ccc([C@@H]2[C@@H](CCCc3ccccc3)C(=O)N2c2ccc(OC)cc2)cc1 [SCH-48461]		10	0	93	43	ED50 [8]: 2.2 mg/kg/day
CC[C@@]1(CCCc2ccccc2)C(=O)N(c2c(OC)cc(OC)cc2OC)[C@@H]1c1ccccc1	82	0	31			
CCCCCCCCCCC(C)(C)C(=O)Nc1c(OC)cc(OC)cc1OC [CL-976]	72			33	0	ED50 [8, 11]: 16 mg/kg/day
CC[C@]1(CCCc2ccccc2)CN(c2ccc(OC)cc2)C1=O		10	0			
COc1ccc(N2C(=O)[C@@H](CCCc3ccccc3)[C@H]2c2ccccc2)cc1	28		0			Reduction [10]: 0%
COc1ccc([C@@H]2[C@H](CCCc3ccccc3)C(=O)N2c2ccc(OC)cc2)cc1				55	17	ED50 [8, 11]: 11.5 mg/kg/day
COc1ccc([C@@H]2[C@@H](CCCc3ccccc3)C(=O)N2c2ccc(OC)cc2)cc1 (racemic) [SCH-48461]				60	21	ED50 [8]: 7.1 mg/kg/day

Further lines, with some results ahead:

inhibition ([3]; 10 uM) [%]	SMILES	Reduction [1] [%]	Reduction [2] [%]	Reduction [7] [%]	Reduction [9] [%]	further results
33	CC[C@]1(CCCc2ccccc2)C(=O)N(c2ccc(OC)cc2)[C@@H]1c1ccccc1	12	29			
42	CC[C@]1(CCCc2ccccc2)C(=O)N(c2c(OC)cc(OC)cc2OC)[C@@H]1c1ccccc1	0	0			
38	CC[C@]1(CCCc2ccccc2)CN(c2c(OC)cc(OC)cc2OC)C1=O		-29			Reduction [10]: 7%
61	COc1cc(OC)c(N2C(=O)[C@@H](CCCc3ccccc3)[C@H]2c2ccccc2)c(OC)c1	0	-20			
